From ChEMBL document CHEMBL3804758, “Click-based synthesis and antitubercular evaluation of novel dibenzo[b,d]thiophene-1,2,3-triazoles with piperidine, piperazine, morpholine and thiomorpholine appendages” (Bioorg Med Chem Lett, 2016)
≈ marks a conversion by molar mass, not a printed value.

test system: Mycobacterium tuberculosis; test: Antimycobacterial activity against Mycobacterium tuberculosis H37Rv ATCC 27294 after 28 days by agar dilution technique; assay type: functional; conditions: H37Rv ATCC 27294, 672 h
Summary of the method: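 Agar dilution in Middlebrook 7H11 with OADC supplement. Two-fold serial dilutions from 50.0 down to 0.4 µg/mL were incorporated into the agar. Inoculum of H37Rv came from fresh 7H11/OADC slants, suspended in saline diluted to […]. 5 μL was spotted per tube, incubated at 37 °C and read after 28 days. MIC was the lowest concentration giving complete growth inhibition, done in triplicate.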

Row | Structure (SMILES) | MIC
1 | Cc1ccc(-c2cn(C(CN3CCNCC3)c3ccc4sc5ccccc5c4c3)nn2)cc1 (stereo not drawn) | 6.25 µg/mL (≈ 13.8 µM)
2 | CCCCc1cn(C(CN2CCNCC2)c2ccc3sc4ccccc4c3c2)nn1 (stereo not drawn) | 12.5 µg/mL (≈ 29.8 µM)
3 | c1ccc(-c2cn(C(CN3CCNCC3)c3ccc4sc5ccccc5c4c3)nn2)cc1 (stereo not drawn) | 12.5 µg/mL (≈ 28.4 µM)
4 | O=[N+]([O-])c1ccc(-c2cn(C(CN3CCCCC3)c3ccc4sc5ccccc5c4c3)nn2)cc1 (stereo not drawn) | 50 µg/mL (≈ 103 µM)
5 | Cc1ccc(-c2cn(C(CN3CCCCC3)c3ccc4sc5ccccc5c4c3)nn2)cc1 (stereo not drawn) | 50 µg/mL (≈ 110 µM)
6 | Fc1ccc(-c2cn(C(CN3CCNCC3)c3ccc4sc5ccccc5c4c3)nn2)c(Cl)c1 (stereo not drawn) | 1.56 µg/mL (≈ 3.17 µM)
7 | Cc1ccc(-c2cn(C(CN3CCN(CCO)CC3)c3ccc4sc5ccccc5c4c3)nn2)cc1 (stereo not drawn) | 50 µg/mL (≈ 100 µM)
8 | CCCCc1cn(C(CN2CCN(CCO)CC2)c2ccc3sc4ccccc4c3c2)nn1 (stereo not drawn) | 6.25 µg/mL (≈ 13.5 µM)
9 | CC(C)(C)c1ccc(-c2cn(C(CN3CCSCC3)c3ccc4sc5ccccc5c4c3)nn2)cc1 (stereo not drawn) | 6.25 µg/mL (≈ 12.2 µM)
10 | Fc1ccc(-c2cn(C(CN3CCCCC3)c3ccc4sc5ccccc5c4c3)nn2)c(Cl)c1 (stereo not drawn) | 50 µg/mL (≈ 102 µM)
11 | O=[N+]([O-])c1ccc(-c2cn(C(CN3CCNCC3)c3ccc4sc5ccccc5c4c3)nn2)cc1 (stereo not drawn) | 3.12 µg/mL (≈ 6.44 µM)
12 | c1ccc(-c2cn(C(CN3CCOCC3)c3ccc4sc5ccccc5c4c3)nn2)cc1 (stereo not drawn) | 50 µg/mL (≈ 113 µM)
13 | CC(C)(C)c1ccc(-c2cn(C(CN3CCN(CCO)CC3)c3ccc4sc5ccccc5c4c3)nn2)cc1 (stereo not drawn) | 25 µg/mL (≈ 46.3 µM)
14 | CCCCc1cn(C(CN2CCOCC2)c2ccc3sc4ccccc4c3c2)nn1 (stereo not drawn) | 50 µg/mL (≈ 119 µM)
15 | Cc1ccc(-c2cn(C(CN3CCOCC3)c3ccc4sc5ccccc5c4c3)nn2)cc1 (stereo not drawn) | 25 µg/mL (≈ 55 µM)
16 | O=[N+]([O-])c1ccc(-c2cn(C(CN3CCN(CCO)CC3)c3ccc4sc5ccccc5c4c3)nn2)cc1 (stereo not drawn) | 12.5 µg/mL (≈ 23.6 µM)
17 | O=[N+]([O-])c1ccc(-c2cn(C(CN3CCOCC3)c3ccc4sc5ccccc5c4c3)nn2)cc1 (stereo not drawn) | 50 µg/mL (≈ 103 µM)

Row | Structure (SMILES) | MIC
18 | Fc1ccc(-c2cn(C(CN3CCSCC3)c3ccc4sc5ccccc5c4c3)nn2)c(Cl)c1 (stereo not drawn) | 12.5 µg/mL (≈ 24.6 µM)
19 | CCCCc1cn(C(CN2CCSCC2)c2ccc3sc4ccccc4c3c2)nn1 (stereo not drawn) | 25 µg/mL (≈ 57.3 µM)
20 | OCCN1CCN(CC(c2ccc3sc4ccccc4c3c2)n2cc(-c3ccc(F)cc3Cl)nn2)CC1 (stereo not drawn) | 12.5 µg/mL (≈ 23.3 µM)
21 | c1ccc(-c2cn(C(CN3CCCCC3)c3ccc4sc5ccccc5c4c3)nn2)cc1 (stereo not drawn) | 0.78 µg/mL (≈ 1.78 µM)
22 | CC(C)(C)c1ccc(-c2cn(C(CN3CCCCC3)c3ccc4sc5ccccc5c4c3)nn2)cc1 (stereo not drawn) | 3.12 µg/mL (≈ 6.31 µM)
23 | OCCN1CCN(CC(c2ccc3sc4ccccc4c3c2)n2cc(-c3ccccc3)nn2)CC1 (stereo not drawn) | 12.5 µg/mL (≈ 25.8 µM)
24 | Fc1ccc(-c2cn(C(CN3CCOCC3)c3ccc4sc5ccccc5c4c3)nn2)c(Cl)c1 (stereo not drawn) | 25 µg/mL (≈ 50.7 µM)
25 | O=[N+]([O-])c1ccc(-c2cn(C(CN3CCSCC3)c3ccc4sc5ccccc5c4c3)nn2)cc1 (stereo not drawn) | 25 µg/mL (≈ 49.8 µM)
26 | CC(C)(C)c1ccc(-c2cn(C(CN3CCOCC3)c3ccc4sc5ccccc5c4c3)nn2)cc1 (stereo not drawn) | 6.25 µg/mL (≈ 12.6 µM)
27 | Cc1ccc(-c2cn(C(CN3CCSCC3)c3ccc4sc5ccccc5c4c3)nn2)cc1 (stereo not drawn) | 12.5 µg/mL (≈ 26.6 µM)
28 | CCCCc1cn(C(CN2CCCCC2)c2ccc3sc4ccccc4c3c2)nn1 (stereo not drawn) | 0.78 µg/mL (≈ 1.86 µM)
29 | c1ccc(-c2cn(C(CN3CCSCC3)c3ccc4sc5ccccc5c4c3)nn2)cc1 (stereo not drawn) | 50 µg/mL (≈ 109 µM)
30 | CC(C)(C)c1ccc(-c2cn(C(CN3CCNCC3)c3ccc4sc5ccccc5c4c3)nn2)cc1 (stereo not drawn) | 6.25 µg/mL (≈ 12.6 µM)
31 | CC[C@@H](CO)NCCN[C@@H](CC)CO [ETHAMBUTOL] | 3.13 µg/mL (≈ 15.3 µM)
32 | NNC(=O)c1ccncc1 [ISONIAZID] | 0.1 µg/mL (≈ 0.729 µM)
33 | NC(=O)c1cnccn1 [PYRAZINAMIDE] | 50 µg/mL (≈ 406 µM)
